Laboratory results reported in ChEMBL document CHEMBL1143246, “Design and synthesis of bicyclic pyrimidinones as potent and orally bioavailable HIV-1 integrase inhibitors” (J Med Chem, 2008).

Tests used:
[1] = test system: Human immunodeficiency virus 1; assay: Antiviral activity against HIV1 in human MT4 cell assessed as inhibition of virus spread in presence of 10% fetal bovine serum; format: functional; details: Human immunodeficiency virus 1, MT4; read-out: CIC95
Procedure, shortened: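 Spread of HIV-1 infection in MT-4 human T-lymphoid cell culture with 10% fetal bovine serum; CIC95 is the concentration inhibiting spread by ≥95%; mean of at least three independent experiments.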

[2] = test system: Human immunodeficiency virus 1; assay: Antiviral activity against HIV1 in human MT4 cell assessed as inhibition of virus spread in presence of 50% normal human serum; format: functional; details: Human immunodeficiency virus 1, MT4; read-out: CIC95
Procedure, shortened: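 Spread of HIV-1 infection in MT-4 human T-lymphoid cell culture with 50% normal human serum; CIC95 is the concentration inhibiting spread by ≥95%; mean of at least three independent experiments.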

[3] = Inhibition of recombinant HIV1 integrase strand transfer activity
[4] = Plasma clearance in rat at 3 mg/kg, po or 3 mg/kg, iv; format: ADME, organism-based
Procedure, shortened: (§1)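 In vivo PK: iv dosing in DMSO/PEG400/H₂O mixtures, oral dosing as methylcellulose suspension. Half-life was taken after iv dosing; AUC and Cmax after po dosing.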

[5] = Oral bioavailability in rat at 3 mg/kg; format: ADME, organism-based; details: in vivo; procedure, shortened: as §1
Liver [6] = assay: Metabolic stability in dog liver microsomes in presence of NADPH and UDPGA; format: ADME, Canis lupus familiaris, Microsome
Procedure, shortened: (§2)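 Multiple time points over 1 h: compound 1 µM with liver microsomes 1 mg/mL, in the presence of both UDPGA and NADPH; degradation followed by LC/MS/MS.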

[7] = Protein binding in dog plasma; format: ADME, cell-free, Canis lupus familiaris; details: read-out: PPB (converted)
Procedure, shortened: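 Plasma protein binding measured by ultrafiltration after incubation at 37 °C for 1 h.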

[8] = Protein binding in rat plasma; format: ADME, cell-free; details: read-out: PPB (converted)
Procedure, shortened: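 Plasma protein binding was measured by ultrafiltration after a 1 h incubation of compound in plasma at 37 °C.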

Liver microsomes [9] = assay: Metabolic stability in rat liver microsomes in presence of NADPH and UDPGA; format: ADME, Microsome; procedure, shortened: as §2
[10] = Plasma clearance in dog at 1 mg/kg, iv or 2 mg/kg, po; format: ADME, organism-based, Canis lupus familiaris; procedure, shortened: as §1
Homo sapiens = species: Homo sapiens; assay: Protein binding in human plasma; details: read-out: PPB (converted)
[11] = Oral bioavailability in dog at 2 mg/kg; format: ADME, organism-based, Canis lupus familiaris; details: in vivo; procedure, shortened: as §1
Liver microsomes [12] = assay: Metabolic stability in human liver microsomes in presence of UDPGA; format: ADME, Microsome
Procedure, shortened: (§3)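 Liver microsomes (1 mg/mL) with test compound at 2 µM, incubated with UDPGA or NADPH; degradation measured by LC/MS/MS after 1 h.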

Liver [13] = assay: Metabolic stability in dog liver microsomes in presence of UDPGA; format: ADME, Canis lupus familiaris, Microsome
Liver microsomes [14] = assay: Metabolic stability in rat liver microsomes in presence of UDPGA; format: ADME, Microsome
Liver [15] = assay: Metabolic stability in dog liver microsomes in presence of NADPH; format: ADME, Canis lupus familiaris, Microsome; procedure, shortened: as §3
Liver microsomes [16] = assay: Metabolic stability in human liver microsomes in presence of NADPH; format: ADME, Microsome; procedure, shortened: as §3
Liver microsomes [17] = assay: Metabolic stability in rat liver microsomes in presence of NADPH; format: ADME, Microsome; procedure, shortened: as §3

| Structure (SMILES) | IC95 [1] | IC95 [2] | IC50 [3] | further results |
| --- | --- | --- | --- | --- |
| CC(c1nc(O)c(O)c(C(=O)NCc2ccc(F)cc2)n1)N(C)C (configuration not stated) | 130 nM | 500 nM | 100 nM |  |
| CN1CCOCC1c1nc(O)c(O)c(C(=O)NCc2ccc(F)cc2)n1 (configuration not stated) | 30 nM | 230 nM | 10 nM |  |
| O=C(NCc1ccc(F)cc1)c1ncnc(O)c1O | > 10000 nM | > 10000 nM | 60 nM |  |
| CN(C)C(=O)C(=O)N(C)[C@@H]1CCCCn2c1nc(C(=O)NCc1ccc(F)cc1)c(O)c2=O | 21 nM | 42 nM | 35 nM |  |
| CN1CCN(S(=O)(=O)N(C)[C@@H]2CCCn3c2nc(C(=O)NCc2ccc(F)cc2)c(O)c3=O)CC1 | 13 nM | 20 nM | 10 nM |  |
| CN1CCN(S(=O)(=O)N(C)[C@H]2CCCn3c2nc(C(=O)NCc2ccc(F)cc2)c(O)c3=O)CC1 | 6 nM | 6 nM | 7 nM | clearance [4]: 98 mL/min/kg; bioavailability [5]: 15%; Stability (Liver [6]): 8 µL/min/mg; fraction unbound [7]: 0.18; fraction unbound [8]: 0.24; Stability (Liver microsomes [9]): 10 µL/min/mg; clearance [10]: 23 mL/min/kg |
| CN(C)C(=O)C(=O)N(C)[C@@H]1CCCn2c1nc(C(=O)NCc1ccc(F)cc1)c(O)c2=O | 67 nM | 98 nM | 19 nM |  |
| CN(C)S(=O)(=O)N(C)[C@H]1CCCn2c1nc(C(=O)NCc1ccc(F)cc1)c(O)c2=O | 12 nM | 31 nM | 5 nM | fraction unbound (Homo sapiens): 0.13; clearance [4]: 14 mL/min/kg; bioavailability [5]: 49%; bioavailability [11]: 16%; clearance [10]: 3.8 mL/min/kg |
| CN(C(=O)CS(=O)(=O)N(C)C)[C@@H]1CCCn2c1nc(C(=O)NCc1ccc(F)cc1)c(O)c2=O | 31 nM | 62 nM | 7 nM |  |
| CN(C(=O)CS(=O)(=O)N(C)C)[C@H]1CCCn2c1nc(C(=O)NCc1ccc(F)cc1)c(O)c2=O | 16 nM | 31 nM | 7 nM | fraction unbound (Homo sapiens): 0.22; Stability (Liver microsomes [12]): 46 %/hr; clearance [4]: 55 mL/min/kg; bioavailability [5]: 17%; Stability (Liver [13]): 24 %/hr; Stability (Liver microsomes [14]): 47 %/hr; fraction unbound [7]: 0.29; Stability (Liver [15]): 15 %/hr; fraction unbound [8]: 0.26; Stability (Liver microsomes [16]): 36 %/hr; Stability (Liver microsomes [17]): 51 %/hr |
| O=C(NCc1ccc(F)cc1)c1nc2n(c(=O)c1O)CCCC2 |  |  | 5 nM |  |
| CN1CCOCC1c1nc(C(=O)NCc2ccc(F)cc2)c(O)c(=O)n1C (configuration not stated) | 60 nM | 100 nM |  |  |
| O=C(NCc1ccc(F)cc1)c1nc2n(c(=O)c1O)CCC2 |  |  | 8 nM |  |
| O=C(NCc1ccc(F)cc1)c1nc2n(c(=O)c1O)CCCCC2 |  |  | 19 nM |  |
| CN(C1CCCCn2c1nc(C(=O)NCc1ccc(F)cc1)c(O)c2=O)S(C)(=O)=O (racemic) | 31 nM | 125 nM | 16 nM |  |
| CN(C(=O)C(F)F)C1CCCn2c1nc(C(=O)NCc1ccc(F)cc1)c(O)c2=O (racemic) | 500 nM | 1000 nM | 18 nM |  |
| CC(=O)N(C)C1CCCCn2c1nc(C(=O)NCc1ccc(F)cc1)c(O)c2=O (racemic) | 250 nM | 500 nM | 8 nM |  |
| CN(Cc1ccccc1)C1CCCCn2c1nc(C(=O)NCc1ccc(F)cc1)c(O)c2=O (racemic) |  |  | 62 nM |  |
| CN(Cc1ccccc1)C1CCCn2c1nc(C(=O)NCc1ccc(F)cc1)c(O)c2=O (racemic) |  |  | 4 nM |  |
| CC(=O)N(C)C1CCn2c1nc(C(=O)NCc1ccc(F)cc1)c(O)c2=O (racemic) | > 1000 nM | > 1000 nM | 9 nM |  |
| CC(=O)N(C)C1CCCn2c1nc(C(=O)NCc1ccc(F)cc1)c(O)c2=O (racemic) | 1000 nM | 1000 nM | 6 nM |  |
| CN(C(=O)CS(C)(=O)=O)C1CCCCn2c1nc(C(=O)NCc1ccc(F)cc1)c(O)c2=O (racemic) | 63 nM | 125 nM | 17 nM |  |
| CN(C)C(=O)C(=O)N(C)C1CCn2c1nc(C(=O)NCc1ccc(F)cc1)c(O)c2=O (racemic) | > 1000 nM | > 1000 nM | 20 nM |  |
| CN(C)C(=O)C(=O)N(C)C1CCCCn2c1nc(C(=O)NCc1ccc(F)cc1)c(O)c2=O (racemic) | 94 nM | 63 nM | 13 nM |  |

| Structure (SMILES) | IC95 [1] | IC95 [2] | IC50 [3] | further results |
| --- | --- | --- | --- | --- |
| O=C(NCc1ccc(F)cc1)c1nc2n(c(=O)c1O)CCCC2N1CCOCC1 (racemic) |  |  | 5 nM |  |
| CN(C1CCCn2c1nc(C(=O)NCc1ccc(F)cc1)c(O)c2=O)S(=O)(=O)N1CCOCC1 (racemic) | 15 nM | 31 nM | 11 nM |  |
| CN(C)S(=O)(=O)N(C)C1CCCn2c1nc(C(=O)NCc1ccc(F)cc1)c(O)c2=O (racemic) | 16 nM | 21 nM | 5 nM |  |
| CN(C)S(=O)(=O)N(C)C1CCn2c1nc(C(=O)NCc1ccc(F)cc1)c(O)c2=O (racemic) | > 1000 nM | > 1000 nM | 45 nM |  |
| CN1CCCN(C2CCCn3c2nc(C(=O)NCc2ccc(F)cc2)c(O)c3=O)S1(=O)=O (racemic) | 16 nM | 47 nM | 14 nM |  |
| CN(C)S(=O)(=O)N(C)C1CCCCn2c1nc(C(=O)NCc1ccc(F)cc1)c(O)c2=O (racemic) | 31 nM | 125 nM | 10 nM |  |
| CN(C1CCCn2c1nc(C(=O)NCc1ccc(F)cc1)c(O)c2=O)S(=O)(=O)N1CCCCC1 (racemic) | 63 nM | 125 nM | 9 nM |  |
| O=C(NCc1ccc(F)cc1)c1nc2n(c(=O)c1O)CCCC2N1CCCCC1 (racemic) |  |  | 4 nM |  |
| CN1CCN(S(=O)(=O)N(C)C2CCCn3c2nc(C(=O)NCc2ccc(F)cc2)c(O)c3=O)CC1 (racemic) | 6 nM | 20 nM | 7 nM |  |
| Cc1nn(C)c(C)c1S(=O)(=O)N(C)C1CCCn2c1nc(C(=O)NCc1ccc(F)cc1)c(O)c2=O (racemic) | 21 nM | 63 nM | 7 nM | Stability (Liver microsomes [12]): 90 %/hr; Stability (Liver [13]): 78 %/hr; Stability (Liver microsomes [14]): 94 %/hr |
| CN(C)C1CCn2c1nc(C(=O)NCc1ccc(F)cc1)c(O)c2=O (racemic) |  |  | 7 nM |  |
| CS(=O)(=O)CC(=O)NC1CCCn2c1nc(C(=O)NCc1ccc(F)cc1)c(O)c2=O (racemic) | 1000 nM | 1000 nM | 7 nM |  |
| CN(C(=O)CS(C)(=O)=O)C1CCCn2c1nc(C(=O)NCc1ccc(F)cc1)c(O)c2=O (racemic) | 16 nM | 22 nM | 6 nM | fraction unbound (Homo sapiens): 0.3 |
| CN(C(=O)CS(=O)(=O)N(C)C)C1CCCn2c1nc(C(=O)NCc1ccc(F)cc1)c(O)c2=O (racemic) | 16 nM | 47 nM | 9 nM | fraction unbound (Homo sapiens): 0.19 |
| O=C(NCc1ccc(F)cc1)c1nc2n(c(=O)c1O)CCCC2N1CCCC1 (racemic) |  |  | 63 nM |  |
| CN(C1CCCn2c1nc(C(=O)NCc1ccc(F)cc1)c(O)c2=O)S(C)(=O)=O (racemic) | 26 nM | 86 nM | 12 nM | Stability (Liver microsomes [12]): 74 %/hr; clearance [4]: 48 mL/min/kg; bioavailability [5]: 47%; Stability (Liver [13]): 29 %/hr; Stability (Liver microsomes [14]): 88 %/hr |
| CN(C)C1CCCCn2c1nc(C(=O)NCc1ccc(F)cc1)c(O)c2=O (racemic) |  |  | 550 nM |  |
| CN(C(=O)Cn1cccn1)C1CCCn2c1nc(C(=O)NCc1ccc(F)cc1)c(O)c2=O (racemic) | > 1000 nM | > 1000 nM | 3 nM |  |
| CN(C(=O)c1nc2ncccn2n1)C1CCCn2c1nc(C(=O)NCc1ccc(F)cc1)c(O)c2=O (racemic) | 250 nM | 250 nM | 10 nM |  |
| CN(C1CCCn2c1nc(C(=O)NCc1ccc(F)cc1)c(O)c2=O)S(=O)(=O)N1CCCC1 (racemic) | 16 nM | 47 nM | 7 nM |  |
| CN1CCCN(C2CCCCn3c2nc(C(=O)NCc2ccc(F)cc2)c(O)c3=O)S1(=O)=O (racemic) | 78 nM | 156 nM | 6 nM |  |
| CN(C)C(=O)C(=O)N(C)C1CCCn2c1nc(C(=O)NCc1ccc(F)cc1)c(O)c2=O (racemic) | 38 nM | 40 nM | 7 nM |  |
| O=C(NCc1ccc(F)cc1)c1nc2n(c(=O)c1O)CCCCC2N1CCOCC1 (racemic) |  |  | 62 nM |  |
| CN(C)C1CCCn2c1nc(C(=O)NCc1ccc(F)cc1)c(O)c2=O (racemic) |  |  | 69 nM |  |
